Assay results reported in PubChem BioAssay AID1556 (The Scripps Research Institute Molecular Screening Center, 2009).
The campaign covered roughly 290,000 compounds. About 1,300 (0.45%) were called active.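 How the source made its calls: active means inhibition above the mean plus 3 SD of all compounds in the same screening run (cut at about 4.5% in these data); inactive means the rest.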 Shown is part of a subset that was picked to be rich in actives.

What follows are compounds tested on metallo-beta-lactamase IMP-1 (Pseudomonas aeruginosa) (assay: IMP-1 metallo-beta-lactamase inhibitors, primary screen, biochemical, epi-absorbance readout, Pseudomonas aeruginosa enzyme (AID 1556)). Settings: purified IMP-1, nitrocefin hydrolysis, epi-absorbance fluorescence; at 5.6 µM; hits give high values.
In short: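 assay system = purified recombinant IMP-1 metallo-beta-lactamase enzyme | schedule = 15 min preincubation plus 25 min reaction at 25 °C | signal = Epi-absorbance fluorescence, 480 nm excitation, 530 nm emission | read-out basis = percent inhibition from optical density relative to buffer-blank wells | controls = IMP-1 with DMSO as 0%, enzyme-free DMSO as 100%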

Structure (SMILES)	inhibition
CCCCC(c1nnnn1CS(=O)(=O)c1ccc(C)cc1)N1CCC(C(N)=O)CC1 (centres undefined)	0.14% (inactive)
CCn1cc(CN2CCC(n3nccc3NC(=O)CCCc3ccccc3)CC2)c(C)n1	-2.27% (inactive)
Cc1cc(C)c2cc(CN(Cc3nnnn3Cc3ccc(F)cc3)C3CCCC3)c(=O)[nH]c2c1	6.27% (active)
COc1ccc(S(=O)(=O)N2CCOC2CNC(=O)C(=O)NCc2ccncc2)cc1C (centres undefined)	-3.35% (inactive)
Cc1ccc(C(=O)O)cc1-c1ccc(/C=C2\SC(=O)N(CC(=O)Nc3ccc4c(c3)OCO4)C2=O)o1	8.27% (active)
CN(C)c1ccnc2sc(C(=O)c3ccccc3)c(N)c12	-4.61% (inactive)
COc1ccc(NC(=O)CCN2C(=O)/C(=C/c3ccc4c(c3)OCO4)SC2=S)cc1	-3.16% (inactive)
CCc1ccccc1N(CC(=O)NCC1CCCO1)C(=O)CCC(=O)Nc1nccs1 (centres undefined)	-4.39% (inactive)
COc1ccc(N2CCN(S(=O)(=O)c3ccc4c(c3)N(C(C)=O)CCO4)CC2)cc1	-2.08% (inactive)
COc1ccc(C(CC(=O)c2ccccc2)S(=O)(=O)c2ccccc2)cc1 (centres undefined)	-1.87% (inactive)
COC(=O)c1nc(NC(=O)c2ccc(C(C)(C)C)cc2)n[nH]1	-2.13% (inactive)
C=CCNC(=O)COc1coc(CN2CCN(Cc3ccccc3)CC2)cc1=O	2.52% (inactive)
O=C(CN1CCN(c2ccc(O)cc2)CC1)Nc1ccc(-c2ccccc2)cc1	-3.22% (inactive)
CC1CCN(C(=O)CN(c2ccc(Oc3ccccc3)cc2)S(C)(=O)=O)CC1	-2.25% (inactive)
O=C(Cc1cccs1)Nc1cccc(-c2nc3ccccc3[nH]2)c1	-5.9% (inactive)
N#Cc1cccc(CN2CCC(=O)N(CCO)CC2)c1	-1.5% (inactive)
Cc1ccc(Oc2nc(-c3ccccn3)nc3ccccc23)cc1	-3.21% (inactive)
COc1cc(C(=S)N2CCOCC2)cc(OC)c1OC(=O)c1ccc([N+](=O)[O-])cc1[N+](=O)[O-]	-5.07% (inactive)
Cc1ccc(C(=O)NCC(=O)NCc2cc(=O)n(C)c(=O)n2C)cc1	-0.88% (inactive)
COc1cc(/C=C2\CCCc3c2nc2ccccc2c3C(=O)O)cc(Cl)c1O	-1.14% (inactive)

Structure (SMILES)	inhibition
CCOc1ccc(-n2c(SCC(=O)Nc3ccc(OC)cc3)nc3sc4c(c3c2=O)CCN(C)C4)cc1	7.22% (active)
CN(C)c1nc(-c2cccnc2)nc(-c2ccc(Cl)cc2)c1C#N	-2.58% (inactive)
CCc1ccc(OCC(=O)NCC(c2ccc(Cl)cc2)N2CCCCC2)cc1 (centres undefined)	-1.02% (inactive)
O=C(Nc1ccc(C(=O)N2CCCCC2)cc1)c1cccc([N+](=O)[O-])c1	-1.61% (inactive)
Oc1ccc(Br)cc1C=Nc1ccc2[nH]ncc2c1	-1.06% (inactive)
Nc1ccc2nc3c(=O)[nH]c(=S)[nH]c3nc2c1	26.7% (active)
Cc1nc2sc(C(=O)c3ccccc3)c(N)c2c2c1CCCC2	-2.49% (inactive)
Cc1ccc2occ(/C=N/NC(=O)c3ccccc3C)c(=O)c2c1	4.69% (active)
Cc1cc2occ(CC(=O)NNC(=O)c3ccccc3F)c2cc1C	7.82% (active)
COc1ccccc1C(=O)NNC(=O)CCN1C(=O)/C(=C\c2ccccc2)SC1=S	-0.96% (inactive)
Cc1cc(C)c2c3c(sc2n1)C(c1ccccc1)C(C#N)=C(N)O3 (centres undefined)	-3.3% (inactive)
Cc1cccc(NS(=O)(=O)c2ccc([N+](=O)[O-])cc2)n1	-1.07% (inactive)
O=C(Nc1ccc(-c2cscn2)cc1)C1CCCN(Cc2ccc(CO)o2)C1 (centres undefined)	-1.8% (inactive)
NS(=O)(=O)c1ccc(NC(=O)COC(=O)c2c3c(nc4ccccc24)/C(=C\c2ccc4c(c2)OCO4)CCC3)cc1	28% (active)
COc1ccc2cc(S(=O)(=O)Nc3ccccn3)ccc2c1	-3.85% (inactive)
Cc1cc(Cl)ccc1OCCCC(=O)Nc1cccc(-n2cnnn2)c1	-1.81% (inactive)
CCOc1cccc(NC(=O)C2CCCN(S(=O)(=O)c3ccc(OC)cc3)C2)c1 (centres undefined)	0.1% (inactive)
O=C(/C=C/c1ccco1)Nc1cccc(-c2nc3ccccc3[nH]2)c1	-2.53% (inactive)
Cc1c(CCC(=O)O)c(=O)oc2c(C)c(OCc3ccccc3Cl)ccc12	11.5% (active)
Cc1cccc2cc(CN(Cc3nnnn3Cc3ccccc3)C3CCCC3)c(=O)[nH]c12	-0.68% (inactive)

Structure (SMILES)	inhibition
Cc1sc2ncn(CC(=O)NCCCC(=O)N(C)Cc3ccccc3)c(=O)c2c1C	-3.46% (inactive)
CNc1nc(-c2ccccc2)cc(-c2ccccc2)n1	2.66% (inactive)
O=C(Nc1cccc(-c2nc3ccccc3[nH]2)c1)c1ccc(C(=O)Nc2cccc(-c3nc4ccccc4[nH]3)c2)cc1	4.99% (active)
Cc1occc1C(=O)NC1CCCN(Cc2ccc(CC(C)C)cc2)C1 (centres undefined)	-3.33% (inactive)
O=C(NN1C(=O)C2C3C=CC(O3)C2C1=O)c1ccccc1 (centres undefined)	-2.31% (inactive)
CCOC(=O)Nc1ccc2c(c1)N(C(=O)CCCl)c1ccccc1[S@]2=O	-1.86% (inactive)
CSCCC(NC(=O)c1ccc(Cl)cc1Cl)C(=O)NNC(=O)c1csc(N2CCOCC2)n1 (centres undefined)	-2.46% (inactive)
Cc1nccc(-c2ccc(-n3c(C)ccc3C)cc2)n1	-1.5% (inactive)
Cc1ccc(Nc2nnc(SCC(=O)c3cc4ccccc4o3)s2)cc1C	-0.86% (inactive)
Cc1ccc(CNC(=O)C2CCN(S(=O)(=O)c3ccc4nc5c(c(C(=O)O)c4c3)CC(C)CC5)CC2)cc1 (centres undefined)	5.35% (active)
CCOC(=O)C1=C(c2ccccc2)NC(=O)NC1c1cc(OC)c(OC)cc1OC (centres undefined)	-2.08% (inactive)
CCOc1cccc(/C=N/N2C(=O)CSC2=S)c1O	-2.38% (inactive)
O=C1/C(=C/c2ccc3c(c2)OCO3)CCC/C1=C\c1ccc2c(c1)OCO2	0.49% (inactive)
CCOc1ccc(-n2c(SCC(=O)OC)nc3sc4c(c3c2=O)CCN(C)C4)cc1	1.15% (inactive)
CC(=O)c1cc2c(cc1NC(=O)Cn1nc(-c3ccc(F)cc3)ccc1=O)OCO2	-1% (inactive)
CN(C)/N=C/c1cc(Cl)cc([N+](=O)[O-])c1O	4.62% (active)
CCSc1nnc(SCC(=O)NNC(=O)c2ccccc2F)s1	-3.43% (inactive)
COc1cc(/C=C2/SC(=S)N(Cc3ccccc3)C2=O)cc(OC)c1O	10% (active)
Cc1ccnc(NC(=O)c2ccco2)n1	29.4% (active)
